Measured values from different studies.
Protocols differ between the studies behind these lines.
Organism: Plasmodium falciparum
Effect on: parasite growth

SMILES | method | strain | time | setting | EC50
Cc1cc(NC2Cc3cc(F)c(F)cc3C2)n2nc(C(C)(F)F)nc2n1 | – | K1 | – | drug-resistant strain, blood stage | 49 nM
CN1CCN(S(=O)(=O)c2ccc(-c3ccc4ncnc(Nc5ccc(OCc6cccc(F)c6)c(Cl)c5)c4c3)cc2)CC1 | SYBR Green | W2 | – | drug-resistant strain, blood stage | 44 nM
C[C@@H]1C[C@@H]([C@H](O)CC2CC(=O)NC(=O)C2)C(=O)[C@@H](C)C1 | SYBR Green | 3D7 | – | blood stage | 200 nM
O=C1C(O)=C([C@H]2CC[C@H](c3ccc(Cl)cc3)CC2)C(=O)c2ccccc21 | SYBR Green | D6 | 72 h | blood stage | < 0.25 nM
Cc1cc(Nc2ccc(Cl)c(Cl)c2)n2nc(C)nc2n1 | SYBR Green | 3D7 | – | – | 106 nM
Cc1cc(N[C@H]2CCc3ccc(Cl)cc3C2)n2nc(C(C)(F)F)nc2n1 | – | HB3 | – | drug-resistant strain, blood stage | 0.47 nM
Cc1noc(-c2cccs2)c1C(=O)NCCc1cccc(Cl)c1 | SYBR Green | 3D7 | – | – | 313 nM
O=S(=O)(c1ccc(-c2ccc3ncnc(Nc4ccc(OCc5ccccc5)c(Cl)c4)c3c2)cc1)N1CCOCC1 | SYBR Green | W2 | – | drug-resistant strain, blood stage | 720 nM
COCC(C)n1c(SCC(=O)Nc2cc(C(F)(F)F)ccc2Cl)nc2ccccc2c1=O (stereo not drawn) | SYBR Green | 3D7 | – | – | 356 nM
COc1cc2[nH]c(C)c(-c3ccc(Oc4ccc(OC(F)(F)F)cc4)cc3)c(=O)c2cc1Cl | SYBR Green | D6 | 72 h | blood stage | 0.9 nM
OC(c1cc(C(F)(F)F)nc2c(C(F)(F)F)cccc12)C1CCCCN1 (stereo not drawn) | SYBR Green | 3D7 | – | – | 20.3 nM
CCN(CC)CCCC(C)Nc1ccnc2cc(Cl)ccc12 (stereo not drawn) | SYBR Green | D6 | 72 h | blood stage | 9.1 nM
